Data as given in ChEMBL document CHEMBL1800004, “Discovery of 4-anilinofuro[2,3-b]quinoline derivatives as selective and orally active compounds against non-small-cell lung cancers” (J Med Chem, 2011).

How the values were obtained:
Format in all cases: functional
SF-268 [1] = assay: Anticancer activity against human SF268 cells assessed as cell growth at 20 ug/mL after 48 hrs by SRB assay relative to control; conditions: SF-268, 48 h, read-out: Activity
Summary of the method: (§1)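 Cells were inoculated and preincubated in microtiter plates. Compounds were dissolved in DMSO, diluted in culture medium, and tested at 20.0 and 4.0 μg/mL for 48 h. The end-point used sulforhodamine B protein staining, and growth was expressed as percent of untreated control cells.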

SF-268 [2] = assay: Anticancer activity against human SF268 cells assessed as cell growth at 4 ug/mL after 48 hrs by SRB assay relative to control; conditions: SF-268, 48 h, read-out: Activity; summary of the method: as §1
NCI-H460 [3] = assay: Anticancer activity against human NCI-H460 cells assessed as cell growth at 4 ug/mL after 48 hrs by SRB assay relative to control; conditions: NCI-H460, 48 h, read-out: Activity; summary of the method: as §1
NCI-H460 [4] = assay: Anticancer activity against human NCI-H460 cells assessed as cell growth at 20 ug/mL after 48 hrs by SRB assay relative to control; conditions: NCI-H460, 48 h, read-out: Activity; summary of the method: as §1
MCF7 [5] = assay: Anticancer activity against human MCF7 cells assessed as cell growth at 4 ug/mL after 48 hrs by SRB assay relative to control; conditions: MCF7, 48 h, read-out: Activity; summary of the method: as §1
MCF7 [6] = assay: Anticancer activity against human MCF7 cells assessed as cell growth at 20 ug/mL after 48 hrs by SRB assay relative to control; conditions: MCF7, 48 h, read-out: Activity; summary of the method: as §1

Structure (SMILES) | growth at 20 µg/mL (SF-268 [1]) [%] | growth at 4 µg/mL (SF-268 [2]) [%] | growth at 4 µg/mL (NCI-H460 [3]) [%] | growth at 20 µg/mL (NCI-H460 [4]) [%] | growth at 4 µg/mL (MCF7 [5]) [%] | growth at 20 µg/mL (MCF7 [6]) [%]
C/C(=N\OCCCCN1CCOCC1)c1ccc(Nc2c3ccccc3nc3occ(Cl)c23)cc1 | 3 | 115 | 91 | 3 | 75 | -3
C/C(=N\OCCCN(C)C)c1ccc(Nc2c3ccccc3nc3occc23)cc1 | 0 | 62 | 52 | 7 | 84 | 22
C/C(=N\OCCN1CCOCC1)c1ccc(Nc2c3ccccc3nc3occ(Cl)c23)cc1 | 32 | 121 | 107 | 16 | 112 | 54
C/C(=N\OCCCN(C)C)c1ccc(Nc2c3ccccc3nc3occ(Cl)c23)cc1 | 1 | 66 | 52 | 1 | 61 | 1
O=C(O)c1ccc(Nc2c3ccccc3nc3occ(Cl)c23)cc1 | 73 | 80 | 89 | 81 | 62 | 61
C/C(=N\OCCN(C)C)c1ccc(Nc2c3ccccc3nc3occc23)cc1 | -5 | 81 | 94 | 0 | 59 | 0
C/C(=N\OCCN1CCCCC1)c1ccc(Nc2c3ccccc3nc3occc23)cc1 | -3 | 96 | 99 | -1 | 114 | 3
COc1ccc2c(Nc3ccc(/C(C)=N/OCCN(C)C)cc3)c3ccoc3nc2c1 | 1 | 91 | 75 | -1 | 67 | -1
C/C(=N\OCCN(C)C)c1ccc(Nc2c3ccccc3nc3occ(Cl)c23)cc1 | 2 | 71 | 68 | -1 | 70 | -3
C/C(=N\OCCN1CCCCC1)c1ccc(Nc2c3ccccc3nc3occ(Cl)c23)cc1 | 31 | 120 | 101 | 3 | 121 | 26
C/C(=N\OCCN1CCOCC1)c1ccc(Nc2c3ccccc3nc3occc23)cc1 | 32 | 121 | 108 | 23 | 120 | 56
COc1ccc2c(Nc3ccc(/C(C)=N/OCCN4CCCCC4)cc3)c3c(Cl)coc3nc2c1 | 48 | 112 | 67 | 3 | 56 | -1
COc1ccc2c(Nc3ccc(/C(C)=N/OCCN4CCCCC4)cc3)c3ccoc3nc2c1 | 44 | 106 | 84 | 9 | 77 | 2
COc1ccc2c(Nc3ccc(/C(C)=N/OCCN4CCOCC4)cc3)c3c(Cl)coc3nc2c1 | 108 | 104 | 97 | 68 | 85 | 37
COc1ccc2c(Nc3ccc(/C(C)=N/OCCN4CCOCC4)cc3)c3ccoc3nc2c1 | 92 | 110 | 96 | 44 | 76 | 25
COc1ccc2c(Nc3ccc(C(=O)NCCN(C)C)cc3)c3c(Cl)coc3nc2c1 | 68 | 119 | 112 | 60 | 97 | 44
C/C(=N\OCCN1CCCC1)c1ccc(Nc2c3ccccc3nc3occ(Cl)c23)cc1 | -3 | 86 | 69 | -1 | 86 | -2
COc1ccc2c(Nc3ccc(/C(C)=N/OCCN4CCCC4)cc3)c3ccoc3nc2c1 | 6 | 104 | 69 | 5 | 63 | 3
CNC(=O)c1ccc(Nc2c3ccc(OC)cc3nc3occ(Cl)c23)cc1 | 35 | 52 | 58 | 27 | 72 | 47
C/C(=N\OCCN1CCCC1)c1ccc(Nc2c3ccccc3nc3occc23)cc1 | -3 | 66 | 54 | 1 | 64 | 6
COc1ccc2c(Nc3ccc(/C(C)=N/OCCN4CCCC4)cc3)c3c(Cl)coc3nc2c1 | 5 | 102 | 53 | 5 | 55 | 1
NC(=O)c1ccc(Nc2c3ccccc3nc3occ(Cl)c23)cc1 | 97 | 97 | 97 | 97 | 93 | 92
COc1ccc2c(Nc3ccc(/C(C)=N/OCCCN)cc3)c3ccoc3nc2c1 | 56 | 103 | 105 | 16 | 100 | 18
COc1ccc2c(Nc3ccc(/C(C)=N/OCCCN)cc3)c3c(Cl)coc3nc2c1 | 48 | 109 | 91 | 8 | 101 | 3
COc1ccc2c(Nc3ccc(C(=O)NCCO)cc3)c3c(Cl)coc3nc2c1 | 100 | 103 | 98 | 82 | 96 | 74
COc1ccc2c(Nc3ccc(C(N)=O)cc3)c3c(Cl)coc3nc2c1 |  |  | 96 | 77 | 90 | 66
COc1ccc2c(Nc3ccc(/C(C)=N/OCCCN(C)C)cc3)c3ccoc3nc2c1 | 3 | 90 | 82 | 5 | 59 | 2
COc1ccc2c(Nc3ccc(/C(C)=N/OCCCCN4CCOCC4)cc3)c3ccoc3nc2c1 | 44 | 110 | 89 | 21 | 83 | 75
COc1ccc2c(Nc3ccc(S(N)(=O)=O)cc3)c3c(Cl)coc3nc2c1 |  |  | 97 | 17 | 90 | 33
